Laboratory results as given in publication PMC2965777 (Biochemistry, 2010).

Assays:
[1] = Size exclusion chromatography, apparent molecular weight; assay type: physicochemical; details: Superdex Peptide 10/300; 10 mM sodium phosphate, 10 mM NaCl, pH 7.40; 0.5 mL/min; 100 μM YAQ12A, 170 μM 5QMe2; 230 nm
YAQ12A [2] = assay: Sedimentation assay of YAQ12A aggregation; assay type: biochemical
Procedure, shortened: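 Disaggregated peptide was diluted to 100 µM in 10 mM sodium phosphate, pH 7.40, and held at 37 °C without agitation, with or without inhibitor added as lyophilized aliquots. After 98,000 × g for 1 h at 22 °C, 100 µL of the top third went onto analytical C18 RP-HPLC (A220, isocratic water:acetonitrile:TFA 87.5:12.5:0.1). Monomer was quantified from peak area against a standard curve; mean ± S.D. of three replicates.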

[3] = Sedimentation equilibrium analytical ultracentrifugation of 5QMe2 alone; assay type: physicochemical
Procedure, shortened: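 Equilibrium sedimentation of inhibitor alone at 100 µM, 500 µM and 1 mM in 10 mM sodium phosphate, pH 7.40, at 20 °C, in six-sector cells with hourly scans. Rotor speed ran 3000 rpm (1 scan), 36,000 (16), 48,000 (13) and 60,000 rpm (19). A280 was used (A230 for 100 µM). Molecular weight came from global analysis of the three concentrations at each speed.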

YAQ12A [4] = assay: Electron microscopy of YAQ12A fibrillation products; assay type: biochemical; details: 100 μM YAQ12A with 500 μM 5QMe2, 40 h, 37 °C
Procedure, shortened: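 Aggregation products imaged by electron microscopy after incubating monomeric peptide in 10 mM sodium phosphate, pH 7.40, for 40 h at 37 °C, with or without inhibitor. Micrographs were recorded at 15,000 or 39,000× magnification, plus 1.4× from the CCD camera.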

Substance: Anth-K-Q-Q(Me2)-Q-Q(Me2)-Q-CONH2 [5QMe2]
- MW^app by size exclusion chromatography [1]: ~ 1176.0
- time after which more rapid loss of soluble YAQ12A follows the lag period (YAQ12A [2]; 100 μM YAQ12A with 100 μM 5QMe2, time course, 37 °C): ~ 70 h
- aggregation of YAQ12A over the time course (YAQ12A [2]; 100 μM YAQ12A with 1 mM 5QMe2, time course to 110 h, 37 °C): no aggregation was observed for the entire time period
- reversal of YAQ12A aggregation (YAQ12A [2]; 1 mM 5QMe2 added to 100 μM YAQ12A after 10 or 20 h of aggregation): did not reverse aggregation
- association state of the inhibitor alone ([3]; 100, 500 and 1000 μM, three rotor speeds): monomeric
- molecular weight of 5QMe2 alone, three concentrations analysed globally ([3]; rotor speed 36,000 rpm): 988.5
- molecular weight of 5QMe2 alone, three concentrations analysed globally ([3]; rotor speed 48,000 rpm): 1000.0
- molecular weight of 5QMe2 alone, three concentrations analysed globally ([3]; rotor speed 60,000 rpm): 980.1
- fibril formation of YAQ12A by electron microscopy (YAQ12A [4]): abrogates fibril formation
